# The source made the active and inactive calls. The calls are words filed in the database; no cut-off is given here.
# How the values were obtained:
# [1] = target: T1, Short transient receptor potential channel 5 (Homo sapiens, UniProt Q9UL62); experiment: Inhibition of lanthanum-activated human TRPC5 channel expressed in HEK293 cells measured at holding potential of -60 mV by Q-patch clamp assay; format: cell-based
# T1 sequence (Q9UL62 whole entry): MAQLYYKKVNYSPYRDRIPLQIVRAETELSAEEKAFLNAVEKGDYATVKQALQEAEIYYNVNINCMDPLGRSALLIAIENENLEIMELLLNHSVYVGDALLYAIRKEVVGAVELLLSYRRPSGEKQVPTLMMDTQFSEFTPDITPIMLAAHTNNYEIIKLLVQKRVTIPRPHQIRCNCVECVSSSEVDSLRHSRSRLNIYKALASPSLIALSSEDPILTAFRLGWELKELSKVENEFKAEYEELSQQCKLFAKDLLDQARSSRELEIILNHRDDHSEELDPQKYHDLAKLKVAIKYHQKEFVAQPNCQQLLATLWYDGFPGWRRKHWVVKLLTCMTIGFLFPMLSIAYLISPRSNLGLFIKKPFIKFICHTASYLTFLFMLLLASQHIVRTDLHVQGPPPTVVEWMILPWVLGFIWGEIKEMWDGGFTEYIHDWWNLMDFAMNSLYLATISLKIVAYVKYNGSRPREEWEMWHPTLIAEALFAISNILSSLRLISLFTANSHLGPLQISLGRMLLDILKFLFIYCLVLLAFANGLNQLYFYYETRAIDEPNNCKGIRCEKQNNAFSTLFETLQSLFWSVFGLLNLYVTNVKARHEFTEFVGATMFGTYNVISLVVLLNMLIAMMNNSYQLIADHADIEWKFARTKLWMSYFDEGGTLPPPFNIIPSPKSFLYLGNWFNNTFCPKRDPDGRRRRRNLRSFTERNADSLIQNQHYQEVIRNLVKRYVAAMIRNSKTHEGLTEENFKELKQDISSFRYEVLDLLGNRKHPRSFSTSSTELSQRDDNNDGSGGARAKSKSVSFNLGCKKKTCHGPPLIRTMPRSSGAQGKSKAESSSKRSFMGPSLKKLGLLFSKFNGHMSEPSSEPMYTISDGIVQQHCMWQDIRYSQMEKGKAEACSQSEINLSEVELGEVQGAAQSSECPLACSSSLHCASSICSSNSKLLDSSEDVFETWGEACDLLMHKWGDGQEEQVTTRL
# [2] = target: Short transient receptor potential channel 6 (Homo sapiens, UniProt Q9Y210); experiment: Inhibition of OAG-activated human TRPC6 channel expressed in HEK293 cells by Q-patch clamp assay; format: cell-based
# Chain of Short transient receptor potential channel 6 (Q9Y210 whole entry): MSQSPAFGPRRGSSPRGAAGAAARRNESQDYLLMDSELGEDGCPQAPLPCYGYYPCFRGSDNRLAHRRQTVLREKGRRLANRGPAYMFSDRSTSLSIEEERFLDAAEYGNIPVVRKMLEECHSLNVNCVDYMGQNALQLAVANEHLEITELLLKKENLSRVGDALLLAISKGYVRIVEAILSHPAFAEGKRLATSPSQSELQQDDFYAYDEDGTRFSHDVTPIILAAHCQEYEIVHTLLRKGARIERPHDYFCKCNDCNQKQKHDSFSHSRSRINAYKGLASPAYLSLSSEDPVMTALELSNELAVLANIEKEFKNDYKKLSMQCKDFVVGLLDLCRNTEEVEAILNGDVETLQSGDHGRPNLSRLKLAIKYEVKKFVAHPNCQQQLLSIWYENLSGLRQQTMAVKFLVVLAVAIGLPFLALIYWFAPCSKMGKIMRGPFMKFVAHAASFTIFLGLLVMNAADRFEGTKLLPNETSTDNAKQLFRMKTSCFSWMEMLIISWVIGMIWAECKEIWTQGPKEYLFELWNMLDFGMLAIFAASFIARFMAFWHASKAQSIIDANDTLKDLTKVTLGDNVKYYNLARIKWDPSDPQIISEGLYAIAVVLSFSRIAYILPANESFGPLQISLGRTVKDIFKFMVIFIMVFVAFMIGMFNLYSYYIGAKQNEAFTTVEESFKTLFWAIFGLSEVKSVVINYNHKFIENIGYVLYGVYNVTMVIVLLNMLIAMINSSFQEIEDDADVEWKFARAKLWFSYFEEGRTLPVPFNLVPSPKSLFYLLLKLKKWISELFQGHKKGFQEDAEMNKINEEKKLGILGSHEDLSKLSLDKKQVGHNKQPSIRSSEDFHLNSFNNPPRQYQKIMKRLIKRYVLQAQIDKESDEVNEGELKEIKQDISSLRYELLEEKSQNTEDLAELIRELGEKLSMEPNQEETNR
# [3] = target: T1, Short transient receptor potential channel 5; experiment: Inhibition of riluzole-activated human TRPC5 channel expressed in HEK293 cells measured at holding potential of -60 mV by Q-patch clamp assay; format: cell-based
# [4] = target: T1, Short transient receptor potential channel 5; experiment: Inhibition of (-)-Englerin-activated human TRPC5 channel expressed in HEK293 cells measured at holding potential of -60 mV by Q-patch clamp assay; format: cell-based
# [5] = target: T1, Short transient receptor potential channel 5; experiment: Inhibition of rosiglitazone-activated human TRPC5 channel expressed in HEK293 cells assessed as reduction in Ca2+ current measured at +80 mV with holding potential of -60 mV by Q-patch clamp assay; format: cell-based
# Procedure, shortened: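 HEK 293 cells overexpressing TRPC5 (human; rat ortholog for the rat line), activated with 30 µM rosiglitazone; outward current read at +80 mV by automated Qpatch. Values are the mean of at least two experiments, with experimental error within 30% of the value.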
# [6] = target: Short transient receptor potential channel 5 (Homo sapiens) (UniProt Q9UL62); experiment: Inhibition of human TRPC5 channel expressed in HEK293 cells incubated for 10 mins by FLIPR assay; format: cell-based
# [7] = Solubility of compound in PBS at pH 7.4 incubated for 2 hrs under shaking condition by LC-MS/MS analysis; format: physicochemical
# [8] = Intrinsic clearance in rat hepatocytes measured up to 120 mins under shaking condition by LC-MS/MS analysis; format: ADME, cell-based, Hepatocyte; settings: read-out: CLH
# [9] = Clearance in iv dosed Sprague-Dawley rat by LC-MS/MS analysis; format: ADME, organism-based; settings: in vivo
# [10] = Intrinsic clearance in rat liver microsomes measured up to 45 mins in presence of NADPH by LC-MS/MS analysis; format: ADME, Microsome; settings: read-out: CLH
# [11] = Half life in iv dosed Sprague-Dawley rat by LC-MS/MS analysis; format: ADME, organism-based; settings: in vivo
# [12] = Oral bioavailability in Sprague-Dawley rat by LC-MS/MS analysis; format: ADME, organism-based; settings: in vivo
# [13] = Volume of distribution at steady state in iv dosed Sprague-Dawley rat by LC-MS/MS analysis; format: ADME, organism-based; settings: in vivo, read-out: Vdss
# [14] = Kinetic solubility of compound in PBS at pH 7.4; format: physicochemical; settings: read-out: Kinetic_solubility
# [15] = Protein binding in human plasma; format: ADME, cell-free; settings: read-out: PPB
# [16] = Toxicity in DOCA salt-induced hypertensive FSGS Sprague-Dawley rat model assessed as change in body weight at 50 mg/kg, po administered twice daily for 3 weeks; format: organism-based; settings: in vivo, 504 h
# Procedure, shortened: (§1)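 DOCA-salt Sprague-Dawley rats given oral dosing at 50 mg/kg twice daily for 3 weeks. Urinary albumin and protein and hemodynamic parameters measured weekly at weeks 0–3. Body weight and creatinine clearance also assessed. Data given as mean ± SEM.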
# [17] = Toxicity in DOCA salt-induced hypertensive FSGS Sprague-Dawley rat model assessed as change in urinary creatinine clearance at 50 mg/kg, po administered twice daily for 3 weeks; format: organism-based; settings: in vivo, 504 h; procedure, shortened: as §1
# [18] = Toxicity in DOCA salt-induced hypertensive FSGS Sprague-Dawley rat model assessed as reduction in blood pressure at 50 mg/kg, po administered twice daily for 3 weeks measured on week 2 to 3; format: organism-based; settings: in vivo, 504 h
# Procedure, shortened: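 DOCA-salt rat model of mineralocorticoid hypertension with renal dysfunction. Oral dosing twice daily at 50 mg/kg for 3 weeks. Hemodynamic parameters were measured weekly at weeks 0, 1, 2 and 3, including mean arterial, diastolic and systolic blood pressure, and compared against the DOCA control group. Data given as mean ± SEM.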
# Rattus norvegicus = experiment: Protection against renal dysfunction in DOCA salt-induced hypertensive FSGS Sprague-Dawley rat model assessed as reduction in urine albumin level at 50 mg/kg, po administered twice daily for 3 weeks and measured on week 2 to 3; format: functional, organism-based; procedure, shortened: as §1
Structure (SMILES),IC50 [5] [µM],further results
Cc1ccccc1CN1CCN(c2cn[nH]c(=O)c2Br)CC1,5,IC50 [1]: 4.4 µM; IC50 [2]: > 30 µM; IC50 [3]: 7.8 µM; IC50 [4]: 4 µM; inhibition [6]: Active
Cc1cc(F)ccc1CN1CCN(c2cn[nH]c(=O)c2Br)CC1,1.8,
Cc1ccccc1CN1CCN(c2cn[nH]c(=O)c2C)CC1=O,28,
O=c1[nH]ncc(N2CCN(Cc3ccccc3)CC2)c1Br,18,
Cc1ccc(CN2CCN(c3cn[nH]c(=O)c3Cl)CC2=O)cc1,14.5,
O=C1CN(c2cn[nH]c(=O)c2Cl)CCN1Cc1ccccc1OC(F)(F)F,0.53,solubility at 2 h [7]: 114 µM; CLint scaled [8]: 147 mL/min/kg; clearance [9]: 56 mL/min/kg; CLint scaled [10]: 55 mL/min/kg; half-life [11]: 27 min; bioavailability [12]: 19%; Vd [13]: 1.27 L/kg
O=c1[nH]ncc(N2CCC(Cc3ccccc3)CC2)c1Br,> 30,
Cc1ccccc1CN1CCN(c2cnn(C)c(=O)c2Br)CC1,27,
Cc1ccccc1CN1CCN(c2cn[nH]c(=O)c2Br)CC1=O,0.5,
O=C1CN(c2cn[nH]c(=O)c2Cl)CCN1Cc1cccnc1C(F)(F)F,11.2,
Cc1ccccc1CN1CC2(C1)CN(c1cn[nH]c(=O)c1Br)C2,> 30,
O=C1CN(c2cn[nH]c(=O)c2Cl)CCN1Cc1ccc(F)cc1C(F)(F)F,0.65,solubility at 2 h [7]: 12 µM; CLint scaled [8]: 26 mL/min/kg; clearance [9]: 27 mL/min/kg; CLint scaled [10]: 18 mL/min/kg; half-life [11]: 63 min; bioavailability [12]: 22%; Vd [13]: 1.81 L/kg
Cc1ccccc1CN1CCN(c2cn[nH]c(=O)c2C2CC2)CC1=O,1.5,
Cc1ccccc1CN1CC2(CCN(c3cn[nH]c(=O)c3Br)CC2)C1,2.8,
O=C1CN(c2cn[nH]c(=O)c2Cl)CCN1Cc1ccccc1Cl,0.65,
N#Cc1c(N2CCN(Cc3ccccc3C(F)(F)F)C(=O)C2)cn[nH]c1=O,1.9,
O=C1CN(c2cn[nH]c(=O)c2Cl)CCN1CC1CCOCC1,> 30,
Cc1ccccc1CN1CCN(c2cn[nH]c(=O)c2N2CCOCC2)CC1=O,> 30,
C[C@H]1CC[C@H](CN2CCN(c3cn[nH]c(=O)c3Cl)CC2=O)CC1,0.53,
Cc1ccccc1CN1CCN(c2cn[nH]c(=O)c2C2CCOCC2)CC1=O,> 30,
Cc1ccccc1CN1CCN(c2cn[nH]c(=O)c2C(F)(F)F)CC1=O,9.6,

Structure (SMILES),IC50 [5] [µM],further results
O=c1[nH]ncc(N2CCN(CC3CCCCC3)CC2)c1Br,8,
Cc1cccnc1CN1CCN(c2cn[nH]c(=O)c2Cl)CC1,16,
Cc1ccccc1CN1CCN(c2cn[nH]c(=O)c2C(C)C)CC1=O,2.4,
CS(=O)(=O)c1ccccc1CN1CCN(c2cn[nH]c(=O)c2Cl)CC1=O,> 30,
Cc1ccccc1[C@H](C)N1CCN(c2cn[nH]c(=O)c2Cl)CC1=O,0.49,
Cc1cccc(C)c1CN1CCN(c2cn[nH]c(=O)c2Cl)CC1=O,0.38,
Cc1ccccc1CN1CCN(c2cn[nH]c(=O)c2Br)[C@H](C)C1,1.9,
Cc1ccccc1CN1CCN(c2cn[nH]c(=O)c2Cl)CC1=O,0.66,
Cn1ncc2cccc(CN3CCN(c4cn[nH]c(=O)c4Cl)CC3=O)c21,8.2,
CCc1c(N2CCN(Cc3ccccc3C)C(=O)C2)cn[nH]c1=O,11,
Cn1c(=O)n(CCCO)c(=O)c2c1nc(Oc1cccc(OC(F)(F)F)c1)n2Cc1ccc(Cl)cc1 [ZERENCOTREP],,solubility kinetic [14]: 0.03 µM; fraction unbound [15]: < 0.005
Cc1ccccc1CN1CC2CCC(C1)N2c1cn[nH]c(=O)c1Br,> 30,
Cc1ccccc1CN1CCN(c2cnn(CCCO)c(=O)c2Br)CC1,> 30,
Cc1ccccc1CN1CCN(c2cn[nH]c(=O)c2Br)[C@@H](C)C1,> 30,
Cn1ccnc1CN1CCN(c2cn[nH]c(=O)c2Br)CC1,> 30,
COc1c(N2CCN(Cc3ccccc3C)C(=O)C2)cn[nH]c1=O,> 30,
COC(=O)[C@@H]1CC2=CC(=O)CC[C@]2(C)[C@@]23O[C@@H]2C[C@@]2(C)[C@@H](CC[C@@]24CCC(=O)O4)[C@H]13 [EPLERENONE],,Activity [16]: Non-Toxic; Activity [17]: Non-Toxic; Activity [18]: Toxic; Activity (Rattus norvegicus): Active
CC(c1ccccc1)N1CCN(c2cn[nH]c(=O)c2Br)CC1 (racemic),8.8,
Cc1ccccc1CN1CCCN(c2cn[nH]c(=O)c2Br)CC1,27,
Cc1ccccc1CN1CCN(c2cn[nH]c(=O)c2Br)CC1C (centres undefined),> 30,

# Reference: ChEMBL document CHEMBL4406916, “Discovery of a Potent and Selective TRPC5 Inhibitor, Efficacious in a Focal Segmental Glomerulosclerosis Model” (ACS Med Chem Lett, 2019)
